For one test, the system named is MCF7. The test is described as follows: Antiproliferative activity against human MCF7 cells after 96 hrs by MTT assay. Type of test: functional, cell-based. To be noted: MCF7, 96 h. The essentials:
(§1)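 Cells were grown in RPMI with 10% FBS, 2 mmol/L glutamine and penicillin/streptomycin at 37 °C, 5% CO2. They were seeded at 8 × 10^3 cells/well and left to attach for 24 h. Medium was then changed to serum-free RPMI containing compound at 20, 10, 5 or 2 µM for 96 h. MTT was added for 4 h, then solubilized, and A570 read. Cell number came from a hemocytometer standard curve. IC50 was taken by nonlinear regression of log concentration vs cells/well.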
(In general: Formazan colour is commonly taken as a measure of viable cells.)

Test [1] has as its system MDA-MB-231. Description: Antiproliferative activity against human MDA-MB-231 cells after 96 hrs by MTT assay. In kind it is functional, cell-based. The following applies: MDA-MB-231, 96 h. The essentials: as §1
Test [2] has as its system MDA-MB-231. Description: Antiinvasive activity in human MDA-MB-231 assessed as cell migration at 5 uM after 24 hrs by BME cell invasion assay. In kind it is functional, cell-based. In a few lines:
(§2)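 Cultrex 96-well BME invasion kit (Boyden-type, 8 µm PET membrane), BME 1X coat set overnight at 37 °C. 50,000 MDA-MB-231 cells in serum-free RPMI put in the top chamber with compound at 5 µM. The lower chamber held RPMI with 10% FBS, fibronectin and 10 nM fMLP as chemoattractants. Migration ran 24 h at 37 °C. Invaded cells were loaded with calcein-AM for 1 h and read by fluorescence (ex 485/em 520 nm).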

Test [3] deals with MDA-MB-231. The test is described as follows: Antiinvasive activity in human MDA-MB-231 at 5 uM after 24 hrs by BME cell invasion assay. Type of test: functional, cell-based. In a few lines:
as §2

A short description of test [4]: Antiproliferative activity against mouse +SA cells after 4 days by MTT assay. In kind it is functional, cell-based. The following applies: +SA cell, 96 h. In a few lines: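 +SA mouse mammary epithelial cells were kept in serum-free medium with 10 ng/mL EGF and 10 µg/mL insulin as mitogens. They were plated at 5 × 10^4 cells/well, 6 wells/group, and fed compound at 0.01–1000 µM. Viable cell number was measured by MTT after 4 days of culture.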

Test [5] can be described thus: Ratio of IC50 for gamma-tocotrienol to IC50 for drug against mouse +SA cells after 4 days by MTT assay. Type of test: functional, +SA cell.
Test [6] is described as follows: Inhibition of EGF-dependent mouse +SA cells growth. Type of test: functional, +SA cell.

Active and inactive are the calls of the source. The rule behind the calls is not given here.

Experimental findings from ChEMBL document CHEMBL1158503, “Design and preliminary structure-activity relationship of redox-silent semisynthetic tocotrienol analogues as inhibitors for breast cancer proliferation and invasion” (Bioorg Med Chem, 2010) are described below.

By IC50 is commonly meant the concentration at which inhibition is half-maximal. As for `Cc1c(C)c2c(c(C)c1OC(=O)[C@@H](N)CCCCN)CC[C@@](C)(CCCC(C)CCCC(C)CCCC(C)C)O2` (some centres undefined), it took 12 µM to reach half-maximal inhibition in the test on MCF7 (IC50).
`CC(C)=CCC/C(C)=C/CC/C(C)=C/CC[C@]1(C)CCc2c(C)c(OC(=O)NCc3ccccc3)c(C)c(C)c2O1`: the IC50 was 7.2 µM in the test with MDA-MB-231 [1] and > 20 µM in the test on MCF7. Besides, in the test on MDA-MB-231 [2], the Activity was found to be 8%.
In the case of `COc1cc(COc2cc3c(c(C)c2C)O[C@](C)(CC/C=C(\C)CC/C=C(\C)CCC=C(C)C)CC3)cc(OC)c1`, the outcome in the test with MDA-MB-231 [3] was inactive.
For `CC(C)=CCC/C(C)=C/CC/C(C)=C/CC[C@]1(C)CCc2c(C)c(O)c(C)c(C)c2O1` [ALPHA-TOCOTRIENOL], the IC50 with MDA-MB-231 [1] is > 10 µM; in the test with MCF7, > 20 µM.
As to `CC(C)=CCC/C(C)=C/CC/C(C)=C/CC[C@]1(C)CCc2cc(OC(=O)NS(=O)(=O)c3ccccc3)cc(C)c2O1`, the IC50 in the test on MDA-MB-231 [1] is > 10 µM; with MCF7, 6.1 µM.
In the same order, the values of `CC(C)=CCC/C(C)=C/CC/C(C)=C/CC[C@]1(C)CCc2cc(OC(=O)NS(=O)(=O)c3ccc(Cl)cc3)c(C)c(C)c2O1` are > 10 µM and > 20 µM.
Turning to `CC(C)=CCC/C(C)=C/CC/C(C)=C/CC[C@]1(C)CCc2c(C)c(OC(=O)NS(=O)(=O)c3ccccc3)c(C)c(C)c2O1`, the IC50 was > 10 µM with MDA-MB-231 [1] and 4.5 µM in the test with MCF7.
For `CC(C)=CCC/C(C)=C/CC/C(C)=C/CC[C@]1(C)CCc2c(C)c(OC(=O)NC(=O)Oc3ccccc3)c(C)c(C)c2O1` the same measures were > 10 µM and > 20 µM.
In the case of `Cc1cc(C)c2c(c1C)O[C@](C)(CCCC(C)CCCC(C)CCCC(C)C)CC2` (some centres undefined), in the test with MCF7, the IC50 turned out to be 329 µM.
On to `CC(C)=CCC/C(C)=C/CC/C(C)=C/CC[C@]1(C)CCc2cc(OC(=O)Nc3ccccc3)cc(C)c2O1`, for which the IC50 with MDA-MB-231 [1] was > 10 µM; in the test on MCF7, > 20 µM.
Consider `CC(C)=CCCOc1cc2c(c(C)c1C)O[C@](C)(CC/C=C(\C)CC/C=C(\C)CCC=C(C)C)CC2`, for which, in the test with MDA-MB-231 [3], the result was inactive.
As to `CC(C)=CCC/C(C)=C/CC/C(C)=C/CC[C@]1(C)CCc2c(C)c(OC(=O)NS(=O)(=O)c3ccc(C)cc3)c(C)c(C)c2O1`, the IC50 in the test on MDA-MB-231 [1] is > 10 µM; in the test with MCF7, 6.1 µM.
Turning to `COc1cccc(COc2c(C)c(C)c3c(c2C)CC[C@@](C)(CC/C=C(\C)CC/C=C(\C)CCC=C(C)C)O3)c1`, the outcome in the test with MDA-MB-231 [3] was inactive.
For `CC(C)=CCC/C(C)=C/CC/C(C)=C/CC[C@]1(C)CCc2cc(O)cc(C)c2O1` [DELTA-TOCOTRIENOL], the IC50 in the test with MDA-MB-231 [1] was > 10 µM; in the test with MCF7, 15.5 µM.
In the same order, the values of `CC(C)=CCC/C(C)=C/CC/C(C)=C/CC[C@]1(C)CCc2cc(OC(=O)NS(=O)(=O)c3ccccc3)c(C)c(C)c2O1` are > 10 µM and > 20 µM.
In the same order, the values of `CC(C)=CCC/C(C)=C/CC/C(C)=C/CC[C@]1(C)CCc2c(C)c(OC(=O)NS(=O)(=O)c3ccc(Cl)cc3)c(C)c(C)c2O1` are > 10 µM and 5.1 µM.
For `CC(C)=CCC/C(C)=C/CC/C(C)=C/CC[C@]1(C)CCc2cc(OC(=O)NS(=O)(=O)c3ccc(Cl)cc3)cc(C)c2O1`, the IC50 in the test with MDA-MB-231 [1] is > 10 µM; in the test with MCF7, > 20 µM.
In the case of `CC(C)=CCC/C(C)=C/CC/C(C)=C/CC[C@]1(C)CCc2cc(OC/C=C(\C)CC/C=C(\C)CCC=C(C)C)cc(C)c2O1`, the outcome with MDA-MB-231 [3] was inactive.
In the test on MCF7, `CC(C)=CCC/C(C)=C/CC/C(C)=C/CC[C@]1(C)CCc2cc(OC(=O)NC(=O)Oc3ccccc3)cc(C)c2O1` returned an IC50 of 5.6 µM.
Turning to `CC(C)=CCC/C(C)=C/CC/C(C)=C/CC[C@]1(C)CCc2cc(OC(=O)NCc3ccccc3)cc(C)c2O1`, the IC50 in the test on MDA-MB-231 [1] was > 10 µM; with MCF7, > 20 µM.
On to `CC(C)=CCC/C(C)=C/CC/C(C)=C/CC[C@]1(C)CCc2cc(OC/C=C(\C)CC/C=C(\C)CCC=C(C)C)c(C)c(C)c2O1`, for which the outcome in the test with MDA-MB-231 [3] was inactive.
Take `CC(C)=CCC/C(C)=C/CC/C(C)=C/CC[C@]1(C)CCc2cc(OC(=O)NS(=O)(=O)c3ccc(C)cc3)c(C)c(C)c2O1`: the IC50 in test [4] is 2 µM; in the test with MDA-MB-231 [1] it was > 10 µM; in the test on MCF7, 2.4 µM. Further, in test [5], the “Ratio IC50” value was 2.
Take `COc1cccc(COc2cc3c(c(C)c2C)O[C@](C)(CC/C=C(\C)CC/C=C(\C)CCC=C(C)C)CC3)c1`: the result in the test with MDA-MB-231 [3] was inactive.
For the compound `CC(C)=CCC/C(C)=C/CC/C(C)=C/CC[C@]1(C)CCc2c(C)c(OC(=O)Nc3ccccc3)c(C)c(C)c2O1`, the half-inhibitory concentration (IC50) is > 10 µM in the test with MDA-MB-231 [1] and > 20 µM in the test on MCF7.
With `Cc1c(C)c2c(c(C)c1OC(=O)CCC(=O)O)CC[C@@](C)(CCCC(C)CCCC(C)CCCC(C)C)O2` (some centres undefined), in the test on MCF7, the IC50 is > 368 µM.
Still for that read-out and setting: then `CC(C)=CCC/C(C)=C/CC/C(C)=C/CC[C@]1(C)CCc2cc(OC(=O)NC(=O)Oc3ccccc3)c(C)c(C)c2O1`, with > 20 µM.
Take `CC(C)=CCC/C(C)=C/CC/C(C)=C/CC[C@]1(C)CCc2cc(OC(=O)NCc3ccccc3)c(C)c(C)c2O1`: the IC50 with MDA-MB-231 [1] is > 10 µM; in the test on MCF7, > 20 µM. Also, the outcome in the test with MDA-MB-231 [3] was Active.
As to `CC(C)=CCC/C(C)=C/CC/C(C)=C/CC[C@]1(C)CCc2cc(OC(=O)NS(=O)(=O)c3ccc(C)cc3)cc(C)c2O1`, the half-inhibitory concentration (IC50) in the test with MDA-MB-231 [1] was 6.6 µM; in the test with MCF7, > 20 µM. Moreover, in the test with MDA-MB-231 [3], the outcome was Active.
Take `COc1cc(COc2c(C)c(C)c3c(c2C)CC[C@@](C)(CC/C=C(\C)CC/C=C(\C)CCC=C(C)C)O3)cc(OC)c1`: the outcome in the test on MDA-MB-231 [3] was inactive.
Still for that read-out and setting: in the case of `CC(C)=CCC/C(C)=C/CC/C(C)=C/CC[C@]1(C)CCc2cc(OCCC(C)C)c(C)c(C)c2O1` it was “inactive”.
On the same count and under the same terms, then `COc1cc2c(c(C)c1C)O[C@](C)(CC/C=C(\C)CC/C=C(\C)CCC=C(C)C)CC2`, with “inactive”.
With `CC(C)=CCC/C(C)=C/CC/C(C)=C/CC[C@]1(C)CCc2cc(O)c(C)c(C)c2O1` [GAMMA-TOCOTRIENOL], in test [6], the “inhibition (INH)” value was determined as 50%. Further, the IC50 in the test on MDA-MB-231 [1] was > 10 µM; in the test with MCF7, 11.4 µM.
Take `CC(C)=CCC/C(C)=C/CC/C(C)=C/CC[C@]1(C)CCc2cc(OC(=O)Nc3ccccc3)c(C)c(C)c2O1`: the IC50 in the test with MDA-MB-231 [1] is > 10 µM; in the test on MCF7, > 20 µM.
With `CC(C)=CCC/C(C)=C/CC/C(C)=C/CC[C@]1(C)CCc2c(C)c(OC/C=C(\C)CC/C=C(\C)CCC=C(C)C)c(C)c(C)c2O1`, the result with MDA-MB-231 [3] was inactive.
